# Active and inactive are the calls of the source. The rule behind the calls is not given here.
# Experiments:
# HUVEC [1] = experiment: Antiproliferative activity against HUVEC assessed as growth inhibition rate at 10 uM after 24 hrs by MTT assay; type: functional; conditions: Homo sapiens, read-out: GI
# Method in brief: (§1)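 HUVECs (passages 3–5, primary cord isolates) seeded at 1 × 10⁴ cells/well. Medium replaced with M199 containing 1% FBS plus compound. Viability read by MTT after 24 h. Percent inhibition was calculated from A570 minus A630 of treated versus control wells, and IC50 determined. Triplicate experiments, means ± SEM.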
# HUVEC [2] = experiment: Antiproliferative activity against HUVEC assessed as growth inhibition rate at 100 uM after 24 hrs by MTT assay; type: functional; conditions: Homo sapiens, read-out: GI; method in brief: as §1
# HUVEC [3] = experiment: Antiproliferative activity against HUVEC assessed as growth inhibition rate after 24 hrs by MTT assay; type: functional, cell-based; conditions: Homo sapiens; method in brief: as §1
# HCT-116 = experiment: Cytotoxicity against human HCT116 cells after 24 hrs by MTT assay; type: functional, cell-based; conditions: HCT-116, 24 h
# HUVEC [4] = experiment: Effect on total akt level in VEGF-stimulated HUVEC pretreated at 10 to 50 umol/L for 30 mins before VEGF addition by Western blot analysis; type: functional, cell-based; conditions: Homo sapiens
# HUVEC [5] = experiment: Antiangiogenic activity against HUVEC assessed as inhibition of VEGF-induced migration at 25 umol/L after 20 hrs by microscopy; conditions: Homo sapiens
# Gallus gallus [6] = species on record: Gallus gallus; experiment: Antiangiogenic activity in chicken embryo chorioallantoic membrane model assessed as inhibition of new blood vessel formation at 5 nmol/egg after 48 hrs by microscopy; type: functional, tissue-based
# Method in brief: (§2)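 Fertilized chicken eggs incubated seven days at 37.5 °C, ~55% humidity, and the air sac membrane was detached. Sterile 5 × 5 mm filter paper soaked with DMSO or compound (5 and 10 nmol/egg) was air-dried and placed on the CAM. Eggs were sealed and reincubated. Fat emulsion (20%) was injected into the CAM and vessels photographed. Three independent experiments.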
# BXPC-3 = experiment: Cytotoxicity against human BxPC3 cells after 24 hrs by MTT assay; type: functional, cell-based; conditions: BXPC-3, 24 h
# HuT78 = experiment: Cytotoxicity against human HUT78 cells after 24 hrs by MTT assay; type: functional, cell-based; conditions: HuT78, 24 h
# HUVEC [7] = experiment: Effect on total p38 MAPK level in VEGF-stimulated HUVEC pretreated at 10 to 50 umol/L for 30 mins before VEGF addition by Western blot analysis; type: functional, cell-based; conditions: Homo sapiens
# [8] = target: MAP kinase p38 (Homo sapiens) (UniProt O15264+Q15759+Q16539+P53778); experiment: Inhibition of VEGF receptor signaling in VEGF-stimulated HUVEC assessed a effect on p38 MAPK phosphorylation pretreated at 10 to 50 umol/L for 30 mins before VEGF addition by Western blot analysis; type: protein assay
# A-431 = experiment: Cytotoxicity against human A431 cells after 24 hrs by MTT assay; type: functional, cell-based; conditions: A-431, 24 h
# HUVEC [9] = experiment: Effect on total ERK1/2 level in VEGF-stimulated HUVEC pretreated at 10 to 50 umol/L for 30 mins before VEGF addition by Western blot analysis; type: functional, cell-based; conditions: Homo sapiens
# [10] = Inhibition of VEGF receptor signaling in HUVEC assessed a inhibition of VEGF-induced ERK1/2 phosphorylation pretreated at 10 to 50 umol/L for 30 mins before VEGF addition by Western blot analysis; type: cell-based; conditions: Homo sapiens
# MDA-MB-435 = experiment: Cytotoxicity against human MDA-MB-435 cells after 24 hrs by MTT assay; type: functional, cell-based; conditions: MDA-MB-435, 24 h
# PANC-1 [11] = experiment: Inhibition of MMP-2 protein expression in human PANC1 cells at 10 to 50 umol/L after 24 hrs by SDS-PAGE analysis; type: functional, cell-based
# Method in brief: (§3)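 Gelatin zymography of culture medium from equal numbers of PANC-1 cells exposed to compound for 24 h. Samples run non-reduced and unboiled on 10% polyacrylamide with 1 mg/mL gelatin. Gel washed in 2.5% Triton X-100 buffer, digested 14 h at 37 °C in Tris–HCl/CaCl2/ZnCl2 buffer pH 7.6, then Coomassie-stained. Clear bands imaged.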
# [12] = Cytotoxicity against human SHG44 cells after 24 hrs by MTT assay; type: functional, cell-based; conditions: SHG-44, 24 h
# PBMC = experiment: Cytotoxicity against human PBMC after 24 hrs by MTT assay; type: cell-based
# [13] = Inhibition of VEGF receptor signaling in VEGF-stimulated HUVEC assessed a effect on src phosphorylation pretreated at 10 to 50 umol/L for 30 mins before VEGF addition by Western blot analysis; type: cell-based; conditions: Homo sapiens
# HUVEC [14] = experiment: Antiangiogenic activity against HUVEC assessed as inhibition of VEGF-induced branching and network formation at 25 umol/L after 5 hrs by microscopy; type: functional, cell-based; conditions: Homo sapiens
# Method in brief: (§4)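 Matrigel-coated wells gelled 37 °C 30 min. DMSO or compound (final 25 µmol/L) added for 30 min before plating. After 5 h, enclosed complete tubes counted in five random fields by microscopy. Triplicate experiments, means ± SEM.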
# A549 = experiment: Cytotoxicity against human A549 cells after 24 hrs by MTT assay; type: functional, cell-based; conditions: A549, 24 h
# MKN-45 = experiment: Cytotoxicity against human MKN45 cells after 24 hrs by MTT assay; type: functional, cell-based; conditions: MKN-45, 24 h
# [15] = Inhibition of VEGF receptor signaling in HUVEC assessed a inhibition of VEGF-induced Akt phosphorylation pretreated at 10 to 50 umol/L for 30 mins before VEGF addition by Western blot analysis; type: cell-based; conditions: Homo sapiens
# HL-60 = experiment: Cytotoxicity against human HL60 cells after 24 hrs by MTT assay; type: functional, cell-based; conditions: HL-60, 24 h
# PANC-1 [16] = experiment: Inhibition of MMP-9 protein expression in human PANC1 cells at 10 to 50 umol/L after 24 hrs by SDS-PAGE analysis; type: functional, cell-based; method in brief: as §3
# K562 = experiment: Cytotoxicity against human K562 cells after 24 hrs by MTT assay; type: functional, cell-based; conditions: K562, 24 h
# MDA-MB-231 = experiment: Cytotoxicity against human MDA-MB-231 cells after 24 hrs by MTT assay; type: functional, cell-based; conditions: MDA-MB-231, 24 h
# PANC-1 [17] = experiment: Cytotoxicity against human PANC1 cells after 24 hrs by MTT assay; type: functional, cell-based; conditions: PANC-1, 24 h
# HUVEC [18] = experiment: Effect on total src level in VEGF-stimulated HUVEC pretreated at 10 to 50 umol/L for 30 mins before VEGF addition by Western blot analysis; type: functional, cell-based; conditions: Homo sapiens
# HepG2 = experiment: Cytotoxicity against human HepG2 cells after 24 hrs by MTT assay; type: functional, cell-based; conditions: HepG2, 24 h
# HUVEC [19] = experiment: Antiangiogenic activity against HUVEC assessed as inhibition of VEGF-induced tube formation at 25 umol/L after 5 hrs by microscopy; type: functional, cell-based; conditions: Homo sapiens; method in brief: as §4
# Gallus gallus [20] = species on record: Gallus gallus; experiment: Antiangiogenic activity in chicken embryo chorioallantoic membrane model assessed as inhibition of new blood vessel formation at 10 nmol/egg after 48 hrs by microscopy; type: functional, tissue-based; method in brief: as §2
# HUVEC [21] = experiment: Antiangiogenic activity against HUVEC assessed as inhibition of VEGF-induced cell migration at 25 umol/L after 20 hrs by Boyden chamber assay; type: functional, cell-based; conditions: Homo sapiens
# Method in brief: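 Boyden chamber, 8.0 µm membrane. HUVECs at 80% confluence serum-starved 12 h in basal medium and suspended at 1 × 10⁶ cells/mL. Pre-treated 30 min at room temperature with DMSO or compound (final 25 µmol/L). After 20 h cells fixed, stained, and counted in five random fields. Triplicate experiments.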
smiles,measurement,setting,value
CCN(CC)CCOc1cc2oc(=O)ccc2cc1OC,inhibition of growth at 10 µM,HUVEC [1],0.1%
same,inhibition of growth at 100 µM,HUVEC [2],3.1%
COc1ccc(C(=O)COc2cc3oc(=O)ccc3cc2OC)cc1,IC50,HUVEC [3],37.5 µM
same,inhibition of growth at 10 µM,HUVEC [1],7.6%
same,inhibition of growth at 100 µM,HUVEC [2],85.6%
COc1cc2ccc(=O)oc2cc1OCC(O)CN1CCCCC1 (configuration not stated),IC50,HCT-116,26.1 µM
same,Activity,HUVEC [4],inactive
same,inhibition,HUVEC [5],Active
same,inhibition,Gallus gallus [6],Active
same,IC50,BXPC-3,35 µM
same,IC50,HuT78,46.6 µM
same,Activity,HUVEC [7],inactive
same,inhibition,[8],inactive
same,IC50,HUVEC [3],24.2 µM
same,IC50,A-431,93.9 µM
same,Activity,HUVEC [9],inactive
same,inhibition,[10],Active
same,IC50,MDA-MB-435,63 µM
same,inhibition,PANC-1 [11],Active
same,IC50,[12],42.8 µM
same,inhibition of growth at 10 µM,HUVEC [1],31.4%
same,IC50,PBMC,> 100 µM
same,inhibition,[13],inactive
same,inhibition,HUVEC [14],Active
same,inhibition of growth at 100 µM,HUVEC [2],80.7%
same,IC50,A549,42.7 µM
same,IC50,MKN-45,78.9 µM
same,inhibition,[15],Active
same,IC50,HL-60,30.2 µM
same,inhibition,PANC-1 [16],Active
same,IC50,K562,43.7 µM
same,IC50,MDA-MB-231,51.6 µM
same,IC50,PANC-1 [17],> 100 µM
same,Activity,HUVEC [18],inactive
same,IC50,HepG2,83.9 µM
same,inhibition,HUVEC [19],Active
same,inhibition,Gallus gallus [20],Active
COc1cc2ccc(=O)oc2cc1OCC(=O)c1ccc(Cl)cc1,IC50,HCT-116,59.5 µM
same,Activity,HUVEC [4],inactive
same,inhibition,HUVEC [5],Active
same,inhibition,Gallus gallus [6],Active
same,IC50,BXPC-3,> 100 µM
same,IC50,HuT78,62.1 µM
same,Activity,HUVEC [7],inactive
same,inhibition,[8],inactive
same,IC50,HUVEC [3],10 µM
same,IC50,A-431,> 100 µM
same,Activity,HUVEC [9],inactive
same,inhibition,[10],inactive
same,IC50,MDA-MB-435,92.4 µM
same,inhibition,HUVEC [21],Active
same,inhibition,PANC-1 [11],Active
same,IC50,[12],> 100 µM
same,inhibition of growth at 10 µM,HUVEC [1],62.6%
same,IC50,PBMC,> 100 µM
same,inhibition,[13],inactive
same,inhibition,HUVEC [14],Active
same,inhibition of growth at 100 µM,HUVEC [2],83.8%
same,IC50,A549,> 100 µM
same,IC50,MKN-45,99.2 µM
same,inhibition,[15],Active
same,IC50,HL-60,65.7 µM
same,inhibition,PANC-1 [16],Active
same,IC50,K562,52.5 µM
same,IC50,MDA-MB-231,> 100 µM
same,IC50,PANC-1 [17],19.8 µM
same,Activity,HUVEC [18],inactive
same,IC50,HepG2,56.3 µM
same,inhibition,HUVEC [19],Active
same,inhibition,Gallus gallus [20],Active
COc1cc2ccc(=O)oc2cc1OCC(O)CN1CCN(C)CC1 (configuration not stated),inhibition of growth at 10 µM,HUVEC [1],0.1%
same,inhibition of growth at 100 µM,HUVEC [2],3.4%
COc1cc2ccc(=O)oc2cc1OCCNC(C)C,inhibition of growth at 10 µM,HUVEC [1],0.1%
same,inhibition of growth at 100 µM,HUVEC [2],0.1%
COc1cc2ccc(=O)oc2cc1OCC(=O)c1ccccc1,IC50,HUVEC [3],62.4 µM
same,inhibition of growth at 10 µM,HUVEC [1],3.4%
same,inhibition of growth at 100 µM,HUVEC [2],83.6%
COc1cc2ccc(=O)oc2cc1OCCCl,inhibition of growth at 10 µM,HUVEC [1],0.3%
same,inhibition of growth at 100 µM,HUVEC [2],3.3%
COc1cc2ccc(=O)oc2cc1OCC(O)CNC(C)C (configuration not stated),inhibition of growth at 10 µM,HUVEC [1],0.1%
same,inhibition of growth at 100 µM,HUVEC [2],6.3%
COc1cc2ccc(=O)oc2cc1OCC(O)CN1CCOCC1 (configuration not stated),inhibition of growth at 10 µM,HUVEC [1],0.4%
same,inhibition of growth at 100 µM,HUVEC [2],0.1%
COc1cc2ccc(=O)oc2cc1OCCN1CCN(C)CC1,inhibition of growth at 10 µM,HUVEC [1],0%
same,inhibition of growth at 100 µM,HUVEC [2],12%
COc1cc2ccc(=O)oc2cc1OCC(=O)c1ccc(F)cc1,inhibition of growth at 10 µM,HUVEC [1],3.6%
same,inhibition of growth at 100 µM,HUVEC [2],16.6%

# Source: ChEMBL document CHEMBL2331484, “Synthesis and biological evaluation of scopoletin derivatives” (Bioorg Med Chem, 2013)
